High-throughput results as filed in PubChem.
This is one part of a sample in which hits are shown more often than they occur.
E-selectin induc = induces E-selectin expression in human endothelial cells | HUVEC E-selectin immunofluorescence imaging; normalized: neutral wells 0, TNF-alpha wells 100 | activation, % at 7.58 µM | 0.37% of 260,000 active | AID 686992;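 active means mean E-selectin-positive cell signal at least 10% of the positive control, reached in at least 60% of replicates, without over 20% cell loss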
Target sequence (P16581 whole entry, looked up): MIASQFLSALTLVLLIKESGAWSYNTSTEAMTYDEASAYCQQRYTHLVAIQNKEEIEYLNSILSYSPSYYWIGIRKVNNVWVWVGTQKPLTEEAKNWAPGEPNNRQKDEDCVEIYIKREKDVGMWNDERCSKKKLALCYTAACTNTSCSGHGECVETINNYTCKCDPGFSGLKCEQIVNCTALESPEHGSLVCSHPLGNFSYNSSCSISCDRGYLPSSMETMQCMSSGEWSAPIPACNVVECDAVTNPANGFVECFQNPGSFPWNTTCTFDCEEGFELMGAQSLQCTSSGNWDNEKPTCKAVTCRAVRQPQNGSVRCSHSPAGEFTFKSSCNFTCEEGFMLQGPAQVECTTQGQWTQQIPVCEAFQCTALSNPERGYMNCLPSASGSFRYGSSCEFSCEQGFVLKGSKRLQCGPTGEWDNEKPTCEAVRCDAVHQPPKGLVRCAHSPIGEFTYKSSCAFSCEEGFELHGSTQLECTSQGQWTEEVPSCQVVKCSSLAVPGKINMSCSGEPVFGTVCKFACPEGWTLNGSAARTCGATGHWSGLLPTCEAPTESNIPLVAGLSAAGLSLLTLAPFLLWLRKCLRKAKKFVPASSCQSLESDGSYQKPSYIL
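material = human umbilical vein endothelial cells (HUVEC), E-selectin induction | quantity = 3,000 cells/well | medium = EGM-2 growth medium on 0.1% gelatin-coated wells | technique = immunofluorescence imaging | read-out basis = % PE-positive cells | control set = TNF-alpha positive control, DMSO neutral control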
A number is an active result; . = inactive.

SMILES	E-selectin induc
COCC(=O)N1C[C@H](C)[C@H](OC)CN(C)C(=O)c2ccc(NS(C)(=O)=O)cc2OC[C@@H]1C	.
COc1ccc(S(=O)(=O)N2CCN(C(=O)C3COc4ccccc4O3)CC2)cc1 (configuration not stated)	.
O=C(C[C@H]1CC[C@H](NC(=O)C2CC2)[C@H](CO)O1)NCCCN1CCOCC1	.
Cc1noc(C)c1S(=O)(=O)Nc1ccc2c(c1)C(=O)N([C@@H](C)CO)C[C@H](C)[C@@H](CN(C)S(=O)(=O)c1cccs1)O2	.
O=C(C[C@H]1CC[C@@H]2[C@H](COC[C@@H](O)CN2S(=O)(=O)c2cccc(F)c2)O1)NCCCN1CCOCC1	.
COc1ccc(C(=O)Nc2ccc3c(c2)OCCO3)cc1[N+](=O)[O-]	46
Cc1noc(C)c1NC(=O)Nc1cccc2c1O[C@H](CN(C)Cc1ccccc1)[C@@H](C)CN([C@H](C)CO)C2=O	.
O=C(Nc1nccs1)[C@H]1[C@H](CO)[C@H]2Cn3c(cccc3=O)[C@H]2N1C(=O)C1CCCC1	.
COC(=O)c1sc2nc(SCc3ccccc3C)n(N)c(=O)c2c1C	.
CCc1ccc(C(C(=O)NC2CCCCC2)N(C(=O)c2csnn2)C2CC2)cc1 (configuration not stated)	39.1
CCCNC(=O)NC[C@H]1[C@H](c2ccc(C3=CCCC3)cc2)[C@@H](CO)N1C(=O)CC	.
Cc1cccc(-c2ccc([C@@H]3[C@H]4CN(C(=O)CN5CCOCC5)CC(=O)N4[C@H]3CO)cc2)c1	.
Cc1cc(NC(=O)CCC(=O)N(c2ccccc2)C(C(=O)NC2CCCC2)c2ccc(F)cc2)no1 (configuration not stated)	36
CO[C@@H]1CN(C)C(=O)c2cc(NC(=O)Nc3ccccc3F)ccc2OC[C@H](C)N(CC2CC2)C[C@H]1C	.
CCC(C)NC(=O)CSc1nc2cc(S(=O)(=O)N3CCOCC3)ccc2n1CC (configuration not stated)	.
COc1ccc(NC(=O)Nc2ccc3c(c2)[C@@H]2C[C@H](CC(=O)NCc4ccccc4F)O[C@@H](CO)[C@@H]2O3)cc1	.
CCOC(=O)N(C)C[C@H]1OCc2ccccc2-c2c(n(C)c3ccccc23)C(=O)N([C@@H](C)CO)C[C@H]1C	.
CN(C1CCCCC1)S(=O)(=O)c1cn(C)c(=O)n(C)c1=O	29
CC=Cc1ccc2n(c1=O)C[C@@H]1[C@@H](CO)[C@H](C(=O)NC3CCCC3)N(Cc3cccnc3)[C@H]21 (mixture of isomers)	.
C[C@@H]1CN([C@@H](C)CO)C(=O)c2cccc(NC(=O)c3ccc(-c4nccs4)cc3)c2O[C@@H]1CN(C)Cc1ccc(-c2ccccc2)cc1	.
CC1CN(S(=O)(=O)c2cn(C)c(=O)n(C)c2=O)CC(C)O1 (configuration not stated)	.
CCn1c(SCC(=O)N(C)Cc2ccc(OC)c(F)c2)nc2cc(S(N)(=O)=O)ccc21	42
Cc1cc(/C=C(\C#N)C(=O)NCc2ccccc2)c(C)[nH]1	.
Cc1ccc(CNS(=O)(=O)c2ccc(-n3cccn3)cc2)cc1	.
C[C@@H]1CN([C@@H](C)CO)S(=O)(=O)c2ccc(C#Cc3ccccc3F)cc2O[C@H]1CN(C)CC1CC1	.
SMILES	E-selectin induc
CCCC#Cc1ccc2c(c1)O[C@H](CN(C)C(C)=O)[C@@H](C)CN([C@@H](C)CO)S2(=O)=O	.
C[C@H]1CN([C@@H](C)CO)C(=O)c2cccc(NC(=O)c3ccc(-c4nccs4)cc3)c2O[C@@H]1CN(C)Cc1ccc(C(=O)Nc2ccccc2N)cc1	.
C[n+]1c(-c2ccccc2)cc2c(=Cc3ccc([N+](=O)[O-])cc3)c3ccccc3n21	122.3
O=C(CN1CCN(S(=O)(=O)N2CCOCC2)CC1)Nc1ccc(Cl)c(Cl)c1	.
O=C(C[C@@H]1C=C[C@H](NC(=O)Nc2cc(F)ccc2F)[C@H](CO)O1)NCc1ccncn1	.
Cc1cccc(C(=O)Oc2ccc(/C=N/NC(=O)c3ccncc3)cc2)c1	.
C[C@H](CO)N1C[C@H](C)[C@@H](CN(C)C(=O)CN(C)C)Oc2cc(C3=CCCCC3)ccc2S1(=O)=O	.
Cc1nc(-c2nc(C(=O)NNS(C)(=O)=O)cs2)cs1	.
Cc1noc(C)c1NC(=O)Nc1ccc2c(c1)C(=O)N([C@@H](C)CO)C[C@H](C)[C@@H](CN(C)S(C)(=O)=O)OCCCC[C@@H](C)O2	.
CCc1ccc(C(=O)NNc2ccccc2F)cc1	.
COc1ccc(NC(=O)c2ccc3c(c2)OCCO3)cc1OC	.
C[C@H](CO)N1C[C@H](C)[C@@H](CN(C)C(=O)Nc2ccc(C(F)(F)F)cc2)OCCCC[C@H](C)Oc2ccc(N(C)C)cc2C1=O	.
C[C@@H]1CN([C@H](C)CO)C(=O)Cc2cc(NC(=O)Nc3ccc4c(c3)OCO4)ccc2O[C@@H]1CN(C)C(=O)Nc1ccc2c(c1)OCO2	.
C[C@H]1CN([C@@H](C)CO)S(=O)(=O)c2ccc(C3=CCCC3)cc2O[C@H]1CN(C)C(=O)C1CCOCC1	.
C[C@H](CO)N1C[C@H](C)[C@H](CN(C)C(=O)NC2CCCCC2)Oc2c(NC(=O)CCCCCC(=O)Nc3ccccc3N)cccc2C1=O	.
Cc1ccc(S(=O)(=O)N(C)C[C@H]2Oc3cc(C#Cc4ccccc4)ccc3S(=O)(=O)N([C@@H](C)CO)C[C@H]2C)cc1	.
CCC(=O)N(C)C[C@H]1Oc2cc(C#CC(C)(C)O)ccc2S(=O)(=O)N([C@H](C)CO)C[C@@H]1C	.
C[C@@H]1CN([C@H](C)CO)C(=O)c2cc(-c3ccccc3)cnc2O[C@@H]1CN(C)C(=O)c1ccccn1	.
C[C@@H]1CN([C@@H](C)CO)S(=O)(=O)c2ccc(C#Cc3ccccc3)cc2O[C@@H]1CN(C)CC1CC1	130.6
C=CCN(C(=O)c1csnn1)C(C(=O)NC1CCCCC1)c1ccccc1 (configuration not stated)	31.5
O=C(C[C@@H]1C[C@H]2c3cc(NC(=O)C4CCOCC4)ccc3O[C@H]2[C@H](CO)O1)NCCN1CCCCC1	.
CN(C)c1ccc(/C=C/C(=O)c2ccc(O)cc2)cc1	.
C[C@H](CO)N1C[C@H](C)[C@@H](CN(C)S(=O)(=O)c2ccccc2)Oc2ccc(NC(=O)Cn3cnnn3)cc2C1=O	.
CCN1[C@H](C(=O)N(C)C)[C@@H](CO)[C@@H]2Cn3c(ccc(-c4ccc(F)cc4)c3=O)[C@@H]21	.
C[C@@H]1CN([C@H](C)CO)C(=O)c2cc(NC(=O)Cn3cnnn3)ccc2O[C@H]1CN(C)Cc1ccc(Oc2ccccc2)cc1	.
CCOc1cc(N2CCOCC2)c(OCC)cc1NC(=O)c1ccc(S(=O)(=O)N2CC(C)OC(C)C2)cc1 (configuration not stated)	131.4
COc1cccc(-c2cccc(-c3nc(C(=O)Nc4ccc(-c5ccccc5)cc4)cc4c3[C@@H](CCO)N(S(=O)C(C)(C)C)C4)c2)c1 (some centres not stated)	36
COC(=O)C[C@H]1CC[C@H]2[C@H](COc3ccc(NS(C)(=O)=O)cc3C(=O)N2C)O1	.
O=C(O)c1c2c(nc3ccc(S(=O)(=O)N4CCC(C(=O)NC5CCCC5)CC4)cc13)CCCCC2	.
CNC(=O)C[C@H]1CC[C@H]2[C@@H](COc3ccc(NC(=O)c4ccc(F)c(F)c4)cc3C(=O)N2C)O1	.
